Measured values reported in ChEMBL document CHEMBL1681709, “Structure-activity relationship studies on 1-(5-carboxyindol-1-yl)-propan-2-one inhibitors of human cytosolic phospholipase A2α: variation of the activated ketone moiety” (Bioorg Med Chem Lett, 2011).
The source made the active and inactive calls. The calls are words filed in the database; no cut-off is given here.

What was measured:
[1] = Inhibition of human platelet cytosolic phospholipase A2alpha
In short: (§1)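 cPLA2α isolated from human platelets. Reactions were stopped after 60 min with acetonitrile/methanol/0.1 M aqueous EDTA-Na2 containing 4-undecyloxybenzoic acid as internal standard and NDGA as oxygen scavenger. Released arachidonic acid was cleaned up by solid-phase extraction and quantified by RP-HPLC with UV detection at 200 nm. Results are IC50 or % inhibition at 10 μM, as means of at least two independent determinations.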

[2] = species on record: Homo sapiens; test: Inhibition of human platelet cytosolic phospholipase A2alpha at 10 uM; in short: as §1

| IC50 [1] [µM] | inhibition [2] | SMILES |
| --- | --- | --- |
| > 10 | 21% | CCCCCCCCc1ccc(OCC(Cn2ccc3cc(C(=O)O)ccc32)NC(=O)OC)cc1 (racemic) |
|  | inactive | CCCCCCCCc1ccc(OCC(Cn2ccc3cc(C(=O)O)ccc32)OC(=O)Nc2ccccc2)cc1 (racemic) |
| 1.7 |  | CCCCCCCCc1ccc(OCC(Cn2ccc3cc(C(=O)O)ccc32)NC(=O)Oc2ccc(F)cc2)cc1 (racemic) |
| 4.6 |  | CCCCCCCCc1ccc(OCC(Cn2ccc3cc(C(=O)O)ccc32)NC(=O)Oc2ccccc2)cc1 (racemic) |
| > 10 | 42% | CCCCCCCCc1ccc(OC/C(Cn2ccc3cc(C(=O)O)ccc32)=N/O)cc1 |
| > 10 | 37% | CCCCCCCCc1ccc(OCC(N)Cn2ccc3cc(C(=O)O)ccc32)cc1 (racemic) |
| > 10 | 28% | CCCCCCCCc1ccc(OCC(Cn2ccc3cc(C(=O)O)ccc32)NC(=O)Oc2ccc(Cl)cc2)cc1 (racemic) |
|  | inactive | CCCCCCCCc1ccc(OCC(Cn2ccc3cc(C(=O)O)ccc32)NC(=O)Oc2ccccc2F)cc1 (racemic) |
| 2.3 |  | CCCCC/C=C\C/C=C\C/C=C\C/C=C\CCCC(=O)C(F)(F)F [ARACHIDONYL TRIFLUOROMETHYLKETONE] |
|  | inactive | CCCCCCCCc1ccc(OCC(Cn2ccc3cc(C(=O)O)ccc32)NC(=O)Oc2ccccc2OC)cc1 (racemic) |
| 4.3 |  | CCCCCCCCc1ccc(OCC(Cn2ccc3cc(C(=O)O)ccc32)N=[N+]=[N-])cc1 (racemic) |
| > 10 | 16% | CCCCCCCCc1ccc(OCC(Cn2ccc3cc(C(=O)O)ccc32)OS(C)(=O)=O)cc1 (racemic) |
|  | inactive | CCCCCCCCc1ccc(OCC(Cn2ccc3cc(C(=O)O)ccc32)NC(C)=O)cc1 (racemic) |
| 5.1 |  | CCCCCCCCc1ccc(OCC(Cn2ccc3cc(C(=O)O)ccc32)NC(=O)Oc2cccc(F)c2)cc1 (racemic) |
| > 10 | 32% | CCCCCCCCc1ccc(OC/C(Cn2ccc3cc(C(=O)O)ccc32)=N\O)cc1 |
|  | inactive | CCCCCCCCc1ccc(OCC(Cn2ccc3cc(C(=O)O)ccc32)NC(=O)c2ccccc2)cc1 (racemic) |
| > 10 | 18% | CCCCCCCCc1ccc(OCC(Cn2ccc3cc(C(=O)O)ccc32)OC(=O)c2ccccc2)cc1 (racemic) |
|  | inactive | CCCCCCCCc1ccc(OCC(Cn2ccc3cc(C(=O)O)ccc32)NC(=O)Oc2ccccc2Cl)cc1 (racemic) |
| > 10 | 22% | CCCCCCCCc1ccc(OCC(Cn2ccc3cc(C(=O)O)ccc32)=NOC)cc1 (mixture of isomers) |
| > 10 | 23% | CCCCCCCCc1ccc(OCC(Cn2ccc3cc(C(=O)O)ccc32)NC(=O)Oc2ccc(OC)cc2)cc1 (racemic) |
|  | inactive | CCCCCCCCc1ccc(OCC(Cn2ccc3cc(C(=O)O)ccc32)NC(=O)Nc2ccccc2)cc1 (racemic) |
|  | inactive | CCCCCCCCc1ccc(OCC(Cn2ccc3cc(C(=O)O)ccc32)OC(C)=O)cc1 (racemic) |
